Measurements taken from PMC2756285 (Biochemistry, 2009).
pIC50: −log10 of the molar value. No end group written: not given here.

Columns and labels:
[1] = molecular target: T1, rec-α5LG45 protein—heparin binding (Mus musculus, UniProt Q61001); test: Peptide inhibition of heparin-binding to rec-α5LG45
T1 sequence (Q61001 3318-3718): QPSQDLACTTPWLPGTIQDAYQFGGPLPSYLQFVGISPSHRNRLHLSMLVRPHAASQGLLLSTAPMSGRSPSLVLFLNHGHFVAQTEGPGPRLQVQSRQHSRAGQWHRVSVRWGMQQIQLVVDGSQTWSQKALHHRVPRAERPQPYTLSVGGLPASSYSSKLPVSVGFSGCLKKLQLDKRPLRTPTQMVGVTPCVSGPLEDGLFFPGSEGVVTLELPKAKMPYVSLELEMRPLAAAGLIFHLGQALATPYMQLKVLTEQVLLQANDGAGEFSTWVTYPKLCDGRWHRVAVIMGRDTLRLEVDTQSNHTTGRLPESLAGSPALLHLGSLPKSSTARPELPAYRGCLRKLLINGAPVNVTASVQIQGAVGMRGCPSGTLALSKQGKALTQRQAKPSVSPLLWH
Summary of the method: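 Mouse laminin α5 LG45 fused to human IgG Fc, expressed in transfected 293T cells, purified on Protein A then heparin-Sepharose. The protein (3 µg), heparin-Sepharose beads (1 mg) and varying peptide amounts were incubated for 1 h at 4 °C in 70 µL of 10 mM Tris-HCl pH 7.4 with 100 mM NaCl. Beads were washed twice. Bound protein was detected by reducing 8% SDS-PAGE and anti-human Fc Western blot with ECL. Run in triplicate.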

cell attachment = details: cited from earlier work; for cell adhesion (AG73 and EF-1 together): synergetic interaction of syndecan and integrin α2β1
[2] = cited from earlier work
syndecans = details: membrane-associated proteoglycans; cited from earlier work
syndecan-1 = details: membrane-associated proteoglycan; cited from earlier work
syndecan-4 = details: cited from earlier work

Row | Substance | pIC50 [1] | heparin-binding [2] | interaction with syndecans (syndecans) | other results
1 | AGQWHRVSVRWG-NH2 [A5G81, AGQWHRVSVRWG] | 5.23 |  |  | 
2 | DYATLQLQEGRLHFMFDLG [EF-1] |  |  |  | cell adhesion (AG73 and EF-1 together) (cell attachment): cooperate and induce cell adhesion
3 | GLIYYVAHQNQM [AG75] |  | heparin-binding |  | 
4 | GPLPSYLQFVGI-NH2 [A5G71, GPLPSYLQFVGI] | 4.04 |  |  | 
5 | KMPYVSLELEMR-NH2 [A5G94, KMPYVSLELEMR] | 6.08 |  |  | 
6 | KNSFMALYLSKG [A3G75] |  | heparin-binding sequence | interact with syndecans | 
7 | LVLFLNHGHFVA-NH2 [A5G77, LVLFLNHGHFVA] | 5.15 |  |  | 
8 | RKRLQVQLSIRT [AG73] |  | the strongest heparin-binding peptide | interact with syndecans | cell adhesion (AG73 and EF-1 together) (cell attachment): cooperate and induce cell adhesion; syndecan-1 binding (syndecan-1): binds syndecan-1; heparin/heparan sulfate binding [2]: heparin/heparan sulfate binding
9 | TLFLAHGRLVFM [A4G82] |  | exhibited heparin- and syndecan-4-binding | interact with syndecans | syndecan-4-binding (syndecan-4): exhibited heparin- and syndecan-4-binding; cell attachment activity (cell attachment): cell attachment activity
